# RPL19A-GFP yeast – yeast TOR pathway RPL19A-GFP modulation | 330,000 tested, 0.3% active | AID 2025 | percent response vs DMSO, % at 10 µM | S. cerevisiae RPL19A-GFP strain, flow cytometry, 3 h; active compounds read low;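 active means percent response vs DMSO below 50%; inconclusive means fewer than 70 events counted for the yeast strain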;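 further: median channel GFP fluorescence of the barcoded RPL19A-GFP strain; ratio of sample median GFP to plate DMSO average so 100% = DMSO; lower means less RPL19A-GFP as with rapamycin TOR inhibition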
# MEP2 TOR yeast – modulators of TOR pathway MEP2-GFP in S. cerevisiae; 330,000 tested, 0.51% active; S. cerevisiae MEP2-GFP strain, flow cytometry GFP, 3 h; 100% = DMSO control level; AID 2016; GFP response vs DMSO, % at 10 µM;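 active means GFP response versus DMSO above a set limit, roughly screen mean plus 3 SD, cut at about 180% in these data; inconclusive means fewer than 70 cells counted for a yeast strain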;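 further: median GFP fluorescence of the barcode-gated MEP2-GFP cells per well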
# T cell HTS – modulates CD8 T cell binding to vesicles. 2C CD8+ T cell-vesicle binding, flow cytometry; active compounds read low. response (vesicle binding), % at 7 µM. 330,000 tested, 0.068% active. AID 2052;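 active means response, share of CD8 T cells binding vesicles, and their 90th percentile fluorescence all below set limits, cut at about 80% in these data, passing the limit was not always enough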;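 further: values below 100% mean blocked vesicle binding to the CD8+ T cells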
#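 incubation = binding step 1.5 h, 37 °C, antibody labelling 20 min, ice | test system = 2C mouse CD8+ T cells | read-out basis = percent CD8+ FL2 mean versus row control | controls = Peptide-free naked vesicles (low) and QL9 vesicles with 0.7% DMSO vehicle (high) | detection = flow cytometry of vesicle-bound cells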
# AGP1-GFP MLPCN – yeast TOR pathway AGP1-GFP modulation | AID 2066 | S. cerevisiae AGP1-GFP multiplex flow cytometry, 3 h; GFP as percent of DMSO wells | 320,000 tested, 0.02% active | GFP response vs DMSO, % at 10 µM;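 active means GFP response relative to DMSO above a set limit, near screen average plus 3 SD, cut at about 150% in these data; inconclusive means fewer than 70 cells counted for the yeast strain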;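 further: median GFP channel fluorescence of the gated AGP1 strain per well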
# LAP4-GFP MLPCN – yeast TOR pathway LAP4-GFP modulation | 320,000 tested, 0.34% active | S. cerevisiae LAP4-GFP multiplex, flow cytometry GFP, 3 h; median GFP as percent of DMSO wells | GFP response vs DMSO, % at 10 µM;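 active means GFP response vs DMSO above a set limit, about the screen mean plus 3 SD, cut at about 150% in these data; inconclusive means under 70 cell events counted for the yeast strain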
# CIT2-GFP yeast – yeast TOR pathway CIT2-GFP modulation; S. cerevisiae CIT2-GFP strain, flow cytometry, 3 h; 100 means same as DMSO wells; GFP response vs DMSO, % at 10 µM; 320,000 tested, 0.065% active;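 active means GFP response relative to DMSO above a set limit, near the screen mean plus 3 SD, cut at about 150% in these data; inconclusive means Fewer than 70 cells measured for a yeast strain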;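 further: ratio of well median GFP fluorescence to mean of DMSO wells on the plate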
# Starred values were filed as active, the others as inactive; i = inactive; ? = inconclusive; / = not tested or not shown; + = active, no number; [ ] = dose if it differs, or a comment. Shown are actives, neighbours in structure and some others; about 0.96% of the full set was active somewhere.
SMILES,RPL19A-GFP yeast,MEP2 TOR yeast,T cell HTS,AGP1-GFP MLPCN,LAP4-GFP MLPCN,CIT2-GFP yeast
Cc1cc(Cl)ccc1N=c1ssnc1Cl,92.7,108.9,196.4,85.2,156.7*,100.3
Cn1c(CNC(=O)CNC(=O)c2ccc(F)cc2)cc(=O)n(C)c1=O,100.5,101.1,0.0*,106.2,103.8,105.5
CC1(C)Cc2cccc(OCC(=O)Nc3ccccc3N3CCOCC3)c2O1,15.7*[may fluoresce violet],?,212.0,?,103.0,?
O=C(NCCCN1CCOCC1)c1cc2c([nH]c3ccccc32)c(-c2cccc(Br)c2)n1,19.2*[may fluoresce violet],343.6*[may fluoresce violet],302.2,48.0,100.0,?
CCn1c(O)c(N=NC(=O)CNc2ccc(C)cc2)c2ccccc21,103.3,95.3,210.4,101.9,96.9,96.8
Cc1cc(/C=N/NC(N)=S)c(O)c(/C=N/NC(N)=S)c1,99.1,98.8,166.6,99.1,105.0,102.7
O=C(Nc1ccc(S(=O)(=O)N2CCCCC2)cc1)c1ccc(Cl)nc1,100.3,107.4,344.0,96.0,93.3,111.4
CCOCCCNC(=O)/C(C#N)=C/c1ccc([N+](=O)[O-])o1,126.4,+,516.8,80.0,488.2*,102.6
CCCCCC(=O)NCC(C)NC(=O)CCCCC (configuration not stated),106.7,100.0,0.0*,101.8,93.0,105.8
O=c1[nH]c(-c2ccccc2)cnc1-c1ccccc1,101.7,107.5,267.3,102.4,102.8,103.3
CCOC(=O)c1c(N)c(C#N)c2n1CCCC2,102.7,101.0,319.9,109.8,104.4,106.7
NC(=O)CSCc1c(Cl)cccc1Cl,65.8,217.4*,438.5,60.6,83.2,90.5
CC1(Cc2cn(CCC#N)c3ccccc23)OCCO1,99.4,99.8,469.4,100.7,99.8,101.9
Cc1nc2ccc(CN(C)c3ccc(C(=O)N[C@@H](CCC(=O)O)C(=O)O)s3)cc2c(=O)[nH]1,100.4,97.3,590.8,86.5,110.3,83.9
Cc1ccc(S(=O)(=O)N2CCN(C(=O)c3ccc(Br)o3)CC2)c(C)c1,96.8,99.9,337.2,95.8,99.5,98.1
O=c1[nH]c2c(=O)[nH]cnc2nc1-c1ccccc1,72.0,203.7*,191.5,/,/,/
O=C(NC1CCN(C(=O)Nc2ccc(F)cc2)CC1)c1cccc(F)c1,30.1*[may fluoresce violet],199.7*[may fluoresce violet],184.5,?,59.0,?
Cn1nnnc1N=N/C(=N/Nc1ccccc1)c1ccccc1,95.8,94.9,264.7,98.4,150.5*,86.5
Cc1ccc(S(=O)(=O)NCC(=O)Nc2ccc(C(F)(F)F)cc2)cc1,41.1*[may fluoresce violet],173.1,504.3,/,99.4,?
Cc1nc(SC(C)C(=O)Nc2c(C)n(C)n(-c3ccccc3)c2=O)nc(C)c1C (configuration not stated),92.9,96.7,645.8,93.0,90.9,85.8
CCCCCN(C(=O)CCC(=O)OCC(=O)Nc1cccc(SC)c1)c1c(N)n(CCCC)c(=O)[nH]c1=O,99.8,100.0,398.4,111.7,107.6,109.2
O=C(O)Cc1ccc(NS(=O)(=O)c2ccc3ccccc3c2)cc1,88.9,96.4,234.2,90.8,82.1,93.5
N#Cc1ccccc1Sc1ccccc1C(=O)OCC(=O)N1CCN(C(=O)c2ccco2)CC1,14.7*[may fluoresce violet],207.0*[may fluoresce violet],262.6,?,91.2,?
COc1ccc(CCN2CC(C(=O)N(C)C3CCOCC3)CCC2=O)cc1 (configuration not stated),97.9,96.3,600.8,98.4,87.9,96.9
C/C(=N/OC(=O)c1ccc(F)cc1)c1ccc(C)cc1,53.0,327.4*[may fluoresce violet],173.7,28.9,100.5,?

# From PubChem BioAssay
